Read-outs that look alike come from different tables or passages of the source.
Legend:
CYP199A4 [1] = target: T1, CYP199A4 (Rhodopseudomonas palustris, UniProt Q2IU02); assay: In vitro NADH oxidation activity assay; format: biochemical, Rhodopseudomonas palustris HaA2; details: for PFR (product formation rate): HaPuR:HaPux:CYP199A4 1:10:1, 0.5 μM CYP, 50 mM Tris pH 7.4; for Coupling (percentage of NADH utilized for the formation of products): WT CYP199A4
T1 sequence (Q2IU02 1-410): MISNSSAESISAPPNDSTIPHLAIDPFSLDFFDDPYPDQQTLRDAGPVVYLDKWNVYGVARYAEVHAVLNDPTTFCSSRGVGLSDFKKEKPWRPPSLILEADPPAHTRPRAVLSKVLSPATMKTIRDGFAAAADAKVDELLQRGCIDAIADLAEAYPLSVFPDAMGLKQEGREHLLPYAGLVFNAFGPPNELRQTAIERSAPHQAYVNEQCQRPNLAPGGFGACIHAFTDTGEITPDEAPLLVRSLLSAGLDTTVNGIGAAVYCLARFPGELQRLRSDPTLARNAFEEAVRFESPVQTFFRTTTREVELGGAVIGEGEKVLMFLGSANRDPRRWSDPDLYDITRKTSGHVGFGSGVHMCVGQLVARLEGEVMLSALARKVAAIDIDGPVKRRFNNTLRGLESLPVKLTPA
In short: (§1)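 Turnover run at 30 °C in oxygenated 50 mM Tris, pH 7.4, with 5 μM HaPux, 0.5 μM HaPuR and 0.5 μM CYP199A4 (WT or F298V). Started with substrate at 1 mM final. Product formation rate and coupling from quantified products. H2O2 by HRP/phenol/4-aminoantipyrine assay. Mean ±S.D., n≥3.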

CYP199A4 [2] = target: T1, CYP199A4; assay: Product distribution of enzyme-catalyzed oxidation by HPLC / GC-MS; format: biochemical, Rhodopseudomonas palustris HaA2
In short: (§2)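 Products of in vitro turnovers quantified by HPLC against product-standard calibrations. Sample: 132 μL reaction mix plus 2 μL of 10 mM 9-hydroxyfluorene in ethanol as internal standard (diphenylmethane for the isopropyl substrate), then 66 μL acetonitrile. Standards made by whole-cell E. coli oxidation or borohydride reduction, or estimated from the closest analogue. Derivatized samples identified by GC-MS on a DB-5 column.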

CYP199A4 [3] = target: T1, CYP199A4; assay: Dissociation constant determination by substrate binding titration; set-up: species or system Rhodopseudomonas palustris HaA2; details: WT CYP199A4, 50 mM Tris pH 7.4
In short: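 CYP199A4 at 0.5–1.5 μM in 50 mM Tris, pH 7.4, held at 30 °C. Substrate titrated in from 1, 10 or 100 mM ethanol stocks. Soret band peak-to-trough absorbance difference recorded over 700–250 nm. Percentage high-spin shift estimated to about ±5%. Kd fitted from the ΔA titration data.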

CYP199A4 [4] = target: T1, CYP199A4; assay: Hydrogen peroxide uncoupling, HRP/phenol/4-aminoantipyrine assay; format: biochemical, Rhodopseudomonas palustris HaA2; details: WT CYP199A4, HRP assay
In short: as §1

CYP199A4 [5] = target: T1, CYP199A4; assay: Spin state shift; format: binding, Rhodopseudomonas palustris HaA2; details: WT CYP199A4, 50 mM Tris pH 7.4
In short: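 UV-visible spectra of CYP199A4 recorded at 30±0.5 °C after substrate addition. Percentage shift from low-spin to high-spin heme estimated to approximately ±5% by a previously described method.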

CYP199A4 [6] = target: T1, CYP199A4; details: WT CYP199A4; reported previously; cited from earlier work
CYP199A4 [7] = target: T1, CYP199A4; details: WT CYP199A4, cited from earlier work; for shift to the high‐spin form of ferric CYP199A4: ref 9c, 14, 17; for HS (%), change in the heme spin state from low‐spin to high‐spin upon addition of substrate: reported previously
CYP199A4 [8] = target: T1, CYP199A4; details: WT CYP199A4; reported previously; cited from earlier work; remark: listed apart in the source
F298V mutant of CYP199A4 [9] = assay: Product distribution of oxidation by F298V mutant; format: biochemical, Rhodopseudomonas palustris HaA2
In short: as §2

F298V mutant of CYP199A4 [10] = assay: In vitro NADH oxidation activity assay with F298V mutant; format: biochemical, Rhodopseudomonas palustris HaA2
In short: as §1

F298V mutant of CYP199A4 [11] = assay: Spin state shift assay with F298V mutant; format: binding, Rhodopseudomonas palustris HaA2
[12] = WT CYP199A4, min^−1 abbreviates nmol.nmol‐CYP^−1.min^−1
[13] = listed as 4‐n‐propylbenzoic acid

Row | PFR (product formation rate) (CYP199A4 [1]) [nmol.nmol‐CYP^−1.min^−1] | Coupling (percentage of NADH utilized for the formation of products) (CYP199A4 [1]) [%] | product formation rate (CYP199A4 [1]; [12]) [min⁻¹] | Kd (CYP199A4 [3]) [nM] | HS (%), change in the heme spin state from low‐spin to high‐spin upon addition of substrate (CYP199A4 [5]) [%] | epoxide further oxidation product, share of total products (CYP199A4 [2]; WT CYP199A4, in vitro turnover) [%] | SMILES | shift to the high‐spin form of ferric CYP199A4 (CYP199A4 [7]) [%] | HS (%), change in the heme spin state from low‐spin to high‐spin upon addition of substrate (CYP199A4 [7]) [%] | Coupling (percentage of NADH utilized for the formation of products) (CYP199A4 [8]) [%] | NADH (frequency of NADH oxidation) (CYP199A4 [8]) [nmol.nmol‐CYP^−1.min^−1] | PFR (product formation rate) (CYP199A4 [8]) [nmol.nmol‐CYP^−1.min^−1] | also measured
1 | 170±22 | 45±5 | 170 | 280 ± 20 | ≥95 |  | O=C(O)c1ccc(C2CC2)cc1 [4‐cyclopropylBA, 4‐cyclopropylbenzoic acid] |  |  |  |  |  | NADH oxidation rate (CYP199A4 [1]; [12]): 383 min⁻¹; Cα–Cβ desaturation alkene product, share of total products (CYP199A4 [2]; WT CYP199A4, in vitro turnover): No desaturation was observed; hydrogen peroxide uncoupling (CYP199A4 [4]): ≤ 2%; HS (%), change in the heme spin state from low‐spin to high‐spin upon addition of substrate (CYP199A4 [5]; listed as 4‐cyclopropylbenzoic acid): ≥ 95%
2 | 146±21 | 41±5 | 146 | 590 ± 30 | >95 |  | CC(C)Cc1ccc(C(=O)O)cc1 [4‐isobutylBA, 4‐isobutylbenzoic acid] |  |  |  |  |  | 
3 | 67±3 | 40±1 | 67 | 390 ± 40 | 90 | 2 | CCCCc1ccc(C(=O)O)cc1 [4‐n‐butylBA, 4‐n‐butylbenzoic acid] |  |  |  |  |  | unidentified minor product, share of total products (CYP199A4 [2]; WT CYP199A4, HPLC): < 2%; Cα–Cβ desaturation alkene product, share of total products (CYP199A4 [2]; WT CYP199A4, in vitro turnover): 50%; Cβ hydroxylation product, share of total products (CYP199A4 [2]; WT CYP199A4, in vitro turnover): did not generate any detectable product
4 | 147±12 | 53±2 | 147 | 160 ± 30 | ≥95 | 3 | CCCCCCCc1ccc(C(=O)O)cc1 [4‐n‐heptylBA, 4‐n‐heptylbenzoic acid] |  |  |  |  |  | Coupling (percentage of NADH utilized for the formation of products) (CYP199A4 [1]; listed as 4‐n‐heptylbenzoic acid): 53%

Continued, compound first:

Row | SMILES | PFR (product formation rate) (CYP199A4 [1]) [nmol.nmol‐CYP^−1.min^−1] | Coupling (percentage of NADH utilized for the formation of products) (CYP199A4 [1]) [%] | product formation rate (CYP199A4 [1]; [12]) [min⁻¹] | Kd (CYP199A4 [3]) [nM] | HS (%), change in the heme spin state from low‐spin to high‐spin upon addition of substrate (CYP199A4 [5]) [%] | epoxide further oxidation product, share of total products (CYP199A4 [2]; WT CYP199A4, in vitro turnover) [%] | shift to the high‐spin form of ferric CYP199A4 (CYP199A4 [7]) [%] | HS (%), change in the heme spin state from low‐spin to high‐spin upon addition of substrate (CYP199A4 [7]) [%] | Coupling (percentage of NADH utilized for the formation of products) (CYP199A4 [8]) [%] | NADH (frequency of NADH oxidation) (CYP199A4 [8]) [nmol.nmol‐CYP^−1.min^−1] | PFR (product formation rate) (CYP199A4 [8]) [nmol.nmol‐CYP^−1.min^−1] | also measured
5 | CCc1ccc(C(=O)O)cc1 [4‐ethylBA, 4‐ethylbenzoic acid] |  |  |  |  |  |  | ≥ 95 | ≥95 | 64±4 | 812±7 | 525±88 | Kd (CYP199A4 [6]): 340 ± 20 nM
6 | CC(C)c1ccc(C(=O)O)cc1 [4‐isopropylBA, 4‐isopropylbenzoic acid] |  |  |  |  |  |  | ≥ 95 | ≥95 | 68±1 | 325±36 | 221±27 | Kd (CYP199A4 [6]): 290 ± 10 nM
7 | CCCc1ccc(C(=O)O)cc1 [4‐n‐propylBA, 4‐n‐propylbenzoic acid] | 594±72 | 86±8 |  | 540 ± 20 | ≥95 | 12 |  |  |  |  |  | Coupling (percentage of NADH utilized for the formation of products) (CYP199A4 [1]; [13]): 86%; Cβ hydroxylation product 4‐(2‐hydroxypropyl)benzoic acid (F298V mutant of CYP199A4 [9]): almost none; metabolites arising from initial desaturation, share of total products (F298V mutant of CYP199A4 [9]): 73%; HS (%), change in the heme spin state from low‐spin to high‐spin upon addition of substrate (CYP199A4 [5]; [13]): ≥ 95%; NADH oxidation rate (F298V mutant of CYP199A4 [10]): 378 ± 5 min⁻¹; coupling efficiency (F298V mutant of CYP199A4 [10]): 71%; shift to the high‐spin form (F298V mutant of CYP199A4 [11]): ≥ 95%
8 | CC(C)(C)c1ccc(C(=O)O)cc1 [4‐t‐butylBA, 4‐t‐butylbenzoic acid] |  |  |  |  |  |  | ≥ 95 | ≥95 | 100±13 | 227±4 | 227±32 | 

Source: PMC10100021 (Chemistry, an Asian Journal, 2022)
